{"source": "ChEMBL document CHEMBL1152434", "about": "“Probing the fibrate binding specificity of rat liver fatty acid binding protein” (J Med Chem, 2009)", "key": {"[1]": {"biological_target": "T1, Fatty acid-binding protein, liver (Rattus norvegicus) (UniProt P02692)", "T1 sequence (whole entry)": "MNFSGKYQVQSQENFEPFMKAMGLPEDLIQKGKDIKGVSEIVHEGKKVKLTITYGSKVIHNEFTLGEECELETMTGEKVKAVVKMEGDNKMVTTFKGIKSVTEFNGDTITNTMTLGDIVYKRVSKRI", "assay": "Binding affinity to rat recombinant L-FABP low affinity site expressed in Escherichia coli BL21(DE3) assessed as occupancy at a drug-protein molar ratio of 3:1 by NMR chemical shift perturbation method"}, "[2]": {"biological_target": "T1, Fatty acid-binding protein, liver (Rattus norvegicus)", "assay": "Binding affinity to rat recombinant L-FABP high affinity site expressed in Escherichia coli BL21(DE3) assessed as occupancy at a drug-protein molar ratio of 3:1 by NMR chemical shift perturbation method"}, "[3]": {"biological_target": "T2, Fatty acid-binding protein, liver (Rattus norvegicus, UniProt P02692)", "T2 sequence (P02692 whole entry)": "T1 sequence (whole entry)", "assay": "Binding affinity to rat recombinant L-FABP high affinity site expressed in Escherichia coli BL21(DE3) at 5 deg C by fluorimetric assay", "how_it_was_run": "(§1)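 Steady-state ANS displacement: the fluorescent cavity probe 1-anilino-8-naphthalene sulfonic acid is bound to recombinant rat L-FABP (15N/13C-labelled, purified from E. coli). Fibrates in DMSO are titrated directly into the protein. The fall in ANS fluorescence is plotted against free ligand. A two-site competition nonlinear fit gives EC50, converted to Ki for each site.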"}, "[4]": {"biological_target": "T2, Fatty acid-binding protein, liver", "assay": "Binding affinity to rat recombinant L-FABP high affinity site expressed in Escherichia coli BL21(DE3) at 42 deg C by fluorimetric assay", "how_it_was_run": "as §1"}, "[5]": {"biological_target": "T2, Fatty acid-binding protein, liver", "assay": "Binding affinity to rat recombinant L-FABP high affinity site expressed in Escherichia coli BL21(DE3) at 37 deg C by fluorimetric assay", "how_it_was_run": "as §1"}, "[6]": {"biological_target": "T2, Fatty acid-binding protein, liver", "assay": "Binding affinity to rat recombinant L-FABP high affinity site expressed in Escherichia coli BL21(DE3) at 30 deg C by fluorimetric assay", "how_it_was_run": "as §1"}, "[7]": {"biological_target": "T2, Fatty acid-binding protein, liver", "assay": "Binding affinity to rat recombinant L-FABP high affinity site expressed in Escherichia coli BL21(DE3) at 25 deg C by fluorimetric assay", "how_it_was_run": "as §1"}, "[8]": {"biological_target": "T2, Fatty acid-binding protein, liver", "assay": "Binding affinity to rat recombinant L-FABP high affinity site expressed in Escherichia coli BL21(DE3) at 20 deg C by fluorimetric assay", "how_it_was_run": "as §1"}, "[9]": {"biological_target": "T2, Fatty acid-binding protein, liver", "assay": "Binding affinity to rat recombinant L-FABP high affinity site expressed in Escherichia coli BL21(DE3) at 15 deg C by fluorimetric assay", "how_it_was_run": "as §1"}, "[10]": {"biological_target": "T2, Fatty acid-binding protein, liver", "assay": "Binding affinity to rat recombinant L-FABP high affinity site expressed in Escherichia coli BL21(DE3) at 10 deg C by fluorimetric assay", "how_it_was_run": "as §1"}, "[11]": {"biological_target": "T2, Fatty acid-binding protein, liver", "assay": "Binding affinity to rat recombinant L-FABP low affinity site expressed in Escherichia coli BL21(DE3) at 5 deg C by fluorimetric assay", "how_it_was_run": "as §1"}, "[12]": {"biological_target": "T2, Fatty acid-binding protein, liver", "assay": "Binding affinity to rat recombinant L-FABP low affinity site expressed in Escherichia coli BL21(DE3) at 42 deg C by fluorimetric assay", "how_it_was_run": "as §1"}, "[13]": {"biological_target": "T2, Fatty acid-binding protein, liver", "assay": "Binding affinity to rat recombinant L-FABP low affinity site expressed in Escherichia coli BL21(DE3) at 37 deg C by fluorimetric assay", "how_it_was_run": "as §1"}, "[14]": {"biological_target": "T2, Fatty acid-binding protein, liver", "assay": "Binding affinity to rat recombinant L-FABP low affinity site expressed in Escherichia coli BL21(DE3) at 30 deg C by fluorimetric assay", "how_it_was_run": "as §1"}, "[15]": {"biological_target": "T2, Fatty acid-binding protein, liver", "assay": "Binding affinity to rat recombinant L-FABP low affinity site expressed in Escherichia coli BL21(DE3) at 25 deg C by fluorimetric assay", "how_it_was_run": "as §1"}, "[16]": {"biological_target": "T2, Fatty acid-binding protein, liver", "assay": "Binding affinity to rat recombinant L-FABP low affinity site expressed in Escherichia coli BL21(DE3) at 20 deg C by fluorimetric assay", "how_it_was_run": "as §1"}, "[17]": {"biological_target": "T2, Fatty acid-binding protein, liver", "assay": "Binding affinity to rat recombinant L-FABP low affinity site expressed in Escherichia coli BL21(DE3) at 15 deg C by fluorimetric assay", "how_it_was_run": "as §1"}, "[18]": {"biological_target": "T2, Fatty acid-binding protein, liver", "assay": "Binding affinity to rat recombinant L-FABP low affinity site expressed in Escherichia coli BL21(DE3) at 10 deg C by fluorimetric assay", "how_it_was_run": "as §1"}}, "note": "Activity calls are given as the source filed them. The calls are words filed in the database; no cut-off is given here.", "data": [{"compound": "Cc1ccc(C)c(OCCCC(C)(C)C(=O)O)c1", "values": [{"measurement": "Activity", "setting": "[1]", "value": 79, "unit": "%"}, {"measurement": "Activity", "setting": "[2]", "value": 100, "unit": "%"}]}, {"compound": "CCOC(=O)C(C)(C)Oc1ccc(Cl)cc1", "note": "[CLOFIBRATE]", "values": [{"measurement": "Kd", "setting": "[3]", "value": 6000, "unit": "nM"}, {"measurement": "Activity", "setting": "[1]", "value": "inactive"}, {"measurement": "Activity", "setting": "[2]", "value": 99, "unit": "%"}, {"measurement": "Kd", "setting": "[4]", "value": 12000, "unit": "nM"}, {"measurement": "Kd", "setting": "[5]", "value": 11000, "unit": "nM"}, {"measurement": "Kd", "setting": "[6]", "value": 9600, "unit": "nM"}, {"measurement": "Kd", "setting": "[7]", "value": 8900, "unit": "nM"}, {"measurement": "Kd", "setting": "[8]", "value": 7800, "unit": "nM"}, {"measurement": "Kd", "setting": "[9]", "value": 7300, "unit": "nM"}, {"measurement": "Kd", "setting": "[10]", "value": 6700, "unit": "nM"}]}, {"compound": "CC(C)(Oc1ccc(C(=O)c2ccc(Cl)cc2)cc1)C(=O)O", "note": "[FENOFIBRIC ACID]", "values": [{"measurement": "Kd", "setting": "[11]", "value": 18000, "unit": "nM"}, {"measurement": "Kd", "setting": "[3]", "value": 94, "unit": "nM"}, {"measurement": "Activity", "setting": "[1]", "value": 96, "unit": "%"}, {"measurement": "Activity", "setting": "[2]", "value": 100, "unit": "%"}, {"measurement": "Kd", "setting": "[12]", "value": 29000, "unit": "nM"}, {"measurement": "Kd", "setting": "[13]", "value": 28000, "unit": "nM"}, {"measurement": "Kd", "setting": "[5]", "value": 420, "unit": "nM"}, {"measurement": "Kd", "setting": "[14]", "value": 27000, "unit": "nM"}, {"measurement": "Kd", "setting": "[6]", "value": 360, "unit": "nM"}, {"measurement": "Kd", "setting": "[15]", "value": 24000, "unit": "nM"}, {"measurement": "Kd", "setting": "[7]", "value": 340, "unit": "nM"}, {"measurement": "Kd", "setting": "[16]", "value": 23000, "unit": "nM"}, {"measurement": "Kd", "setting": "[8]", "value": 220, "unit": "nM"}, {"measurement": "Kd", "setting": "[9]", "value": 160, "unit": "nM"}, {"measurement": "Kd", "setting": "[17]", "value": 20000, "unit": "nM"}, {"measurement": "Kd", "setting": "[10]", "value": 100, "unit": "nM"}, {"measurement": "Kd", "setting": "[18]", "value": 19000, "unit": "nM"}]}, {"compound": "CC(C)(Oc1ccc(C2CC2(Cl)Cl)cc1)C(=O)O", "note": "(stereo not given)", "values": [{"measurement": "Activity", "setting": "[1]", "value": 85, "unit": "%"}, {"measurement": "Activity", "setting": "[2]", "value": 100, "unit": "%"}]}, {"compound": "CC(C)OC(=O)C(C)(C)Oc1ccc(C(=O)c2ccc(Cl)cc2)cc1", "note": "[FENOFIBRATE]", "values": [{"measurement": "Kd", "setting": "[11]", "value": 130, "unit": "nM"}, {"measurement": "Kd", "setting": "[3]", "value": 18, "unit": "nM"}, {"measurement": "Activity", "setting": "[1]", "value": 100, "unit": "%"}, {"measurement": "Activity", "setting": "[2]", "value": 100, "unit": "%"}, {"measurement": "Kd", "setting": "[12]", "value": 360, "unit": "nM"}, {"measurement": "Kd", "setting": "[13]", "value": 320, "unit": "nM"}, {"measurement": "Kd", "setting": "[5]", "value": 62, "unit": "nM"}, {"measurement": "Kd", "setting": "[14]", "value": 270, "unit": "nM"}, {"measurement": "Kd", "setting": "[6]", "value": 41, "unit": "nM"}, {"measurement": "Kd", "setting": "[15]", "value": 250, "unit": "nM"}, {"measurement": "Kd", "setting": "[7]", "value": 32, "unit": "nM"}, {"measurement": "Kd", "setting": "[16]", "value": 200, "unit": "nM"}, {"measurement": "Kd", "setting": "[8]", "value": 27, "unit": "nM"}, {"measurement": "Kd", "setting": "[9]", "value": 24, "unit": "nM"}, {"measurement": "Kd", "setting": "[17]", "value": 160, "unit": "nM"}, {"measurement": "Kd", "setting": "[10]", "value": 23, "unit": "nM"}, {"measurement": "Kd", "setting": "[18]", "value": 150, "unit": "nM"}]}, {"compound": "CC(C)(Oc1ccc(CCNC(=O)c2ccc(Cl)cc2)cc1)C(=O)O", "values": [{"measurement": "Activity", "setting": "[1]", "value": 93, "unit": "%"}, {"measurement": "Activity", "setting": "[2]", "value": "inactive"}]}]}
